Reference: ChEMBL document CHEMBL5724801, “EUbOPEN Chemogenomics Library - Multiplex” (2024)
Values joined by “and” are separate entries in the source; they are usually repeats but may differ in a detail not shown here. Identical values can stand only once.

Tested on: HEK-293T
Experiment: Multiplex assay against HEK293T
Assay type: toxicity, cell-based
Details: human
How it was run: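 Cells stained live at seeding with Hoechst33342, BioTracker Green Microtubule Cytoskeleton Dye, MitoTracker Red and Annexin V Alexa Fluor 680 were imaged on a CQ1 microscope at 37°C and 5% CO2 after compound addition. Their classification by CellPathfinder machine-learning gating ran from Hoechst high-intensity objects versus normal cells, to healthy, pyknosed or fragmented nuclei among normal cells, to mitotic or apoptotic among pyknosed cells. Tubulin, mitochondrial-mass and membrane-permeability phenotypes are per cents of healthy-nucleus cells.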

[1] = 12 h, 1 µM, compound concentration 1 uM
[2] = 12 h, 10 µM, compound concentration 10 uM
[3] = 24 h, 1 µM, compound concentration 1 uM
[4] = 24 h, 10 µM, compound concentration 10 uM
[5] = 48 h, 1 µM, compound concentration 1 uM
[6] = 48 h, 10 µM, compound concentration 10 uM

C[C@@H]1C[C@H]2[C@@H]3CCC4=CC(=O)C=C[C@]4(C)[C@@]3(F)[C@@H](O)C[C@]2(C)[C@@]1(O)C(=O)CO [DEXAMETHASONE] was tested, and the “Population Apoptotic (%)” value [1] was 37% and 53%, the “Population Fragmented Nuclei (%)” value [1] was 8% and 7% and the “Population Healthy Nuclei (%)” value [1] was 78% and 80%. For the same compound, the “Population Hoechst High Intensity Objects (%)” value [1] was 2% and 8%, the “Population Membrane Permeable-Phenotype (%)” value [1] was 1% and 0% and the “Population Mitochondria Different-Phenotype (%)” value [1] was 45% and 62%. The “Population Mitotic Cells (%)” value [1] was 62% and 46%, the “Population Normal (%)” value [1] was 97% and 91% and the “Population Pyknosed Nuclei (%)” value [1] was 12%. For the same compound, the “Population Tubulin-Different-Phenotype (%)” value [1] was 24% and 26%, the “Total Cell Count” value [1] was 420 and 372 and the “Population Apoptotic (%)” value [2] was 37% and 44%. The “Population Fragmented Nuclei (%)” value [2] was 7% and 5%, the “Population Healthy Nuclei (%)” value [2] was 79% and 81% and the “Population Hoechst High Intensity Objects (%)” value [2] was 6% and 14%. The “Population Membrane Permeable-Phenotype (%)” value [2] was 0%, the “Population Mitochondria Different-Phenotype (%)” value [2] was 44% and 69% and the “Population Mitotic Cells (%)” value [2] was 62% and 55%. The “Population Normal (%)” value [2] was 93% and 85%, the “Population Pyknosed Nuclei (%)” value [2] was 13% and the “Population Tubulin-Different-Phenotype (%)” value [2] was 33% and 39%. For the same compound, the “Total Cell Count” value [2] was 374 and 436, the “Population Apoptotic (%)” value [3] was 31% and 42% and the “Population Fragmented Nuclei (%)” value [3] was 9% and 12%. The “Population Healthy Nuclei (%)” value [3] was 78% and 79%, the “Population Hoechst High Intensity Objects (%)” value [3] was 4% and 7% and the “Population Membrane Permeable-Phenotype (%)” value [3] was 0%. For the same compound, the “Population Mitochondria Different-Phenotype (%)” value [3] was 30% and 45%, the “Population Mitotic Cells (%)” value [3] was 68% and 57% and the “Population Normal (%)” value [3] was 95% and 92%. The “Population Pyknosed Nuclei (%)” value [3] was 12% and 8%, the “Population Tubulin-Different-Phenotype (%)” value [3] was 17% and the “Total Cell Count” value [3] was 569 and 499. For the same compound, the “Population Apoptotic (%)” value [4] was 36% and 44%, the “Population Fragmented Nuclei (%)” value [4] was 8% and 9% and the “Population Healthy Nuclei (%)” value [4] was 74% and 79%. For the same compound, the “Population Hoechst High Intensity Objects (%)” value [4] was 6% and 15%, the “Population Membrane Permeable-Phenotype (%)” value [4] was 0% and the “Population Mitochondria Different-Phenotype (%)” value [4] was 30% and 43%. The “Population Mitotic Cells (%)” value [4] was 63% and 56%, the “Population Normal (%)” value [4] was 93% and 84% and the “Population Pyknosed Nuclei (%)” value [4] was 16% and 11%. For the same compound, the “Population Tubulin-Different-Phenotype (%)” value [4] was 29% and 22%, the “Total Cell Count” value [4] was 453 and 513 and the “Population Apoptotic (%)” value [5] was 30% and 27%. The “Population Fragmented Nuclei (%)” value [5] was 15%, the “Population Healthy Nuclei (%)” value [5] was 77% and 78% and the “Population Hoechst High Intensity Objects (%)” value [5] was 1% and 3%. The “Population Membrane Permeable-Phenotype (%)” value [5] was 1% and 0%, the “Population Mitochondria Different-Phenotype (%)” value [5] was 18% and 27% and the “Population Mitotic Cells (%)” value [5] was 69% and 72%. The “Population Normal (%)” value [5] was 98% and 96%, the “Population Pyknosed Nuclei (%)” value [5] was 7% and 6% and the “Population Tubulin-Different-Phenotype (%)” value [5] was 12% and 15%. The “Total Cell Count” value [5] was 915 and 685, the “Population Apoptotic (%)” value [6] was 25% and 50% and the “Population Fragmented Nuclei (%)” value [6] was 15% and 16%. For the same compound, the “Population Healthy Nuclei (%)” value [6] was 76%, the “Population Hoechst High Intensity Objects (%)” value [6] was 3% and 6% and the “Population Membrane Permeable-Phenotype (%)” value [6] was 0%. The “Population Mitochondria Different-Phenotype (%)” value [6] was 18% and 28%, the “Population Mitotic Cells (%)” value [6] was 75% and 49% and the “Population Normal (%)” value [6] was 96% and 93%. The “Population Pyknosed Nuclei (%)” value [6] was 7%, the “Population Tubulin-Different-Phenotype (%)” value [6] was 14% and 19% and the “Total Cell Count” value [6] was 760 and 756.
